Data reported in publication PMC7034278 (Neural Regeneration Research, 2019).

Assays:
[1] = system: neural cell adhesion molecule L1; assay: L1 immunofluorescence staining, H2O2-stressed SK-N-SH cells; type: cell-based, human; settings: 250 μM H2O2, 2 h, in comparison with the control group
Outline: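 SK-N-SH cells were seeded at 1 × 10^4 per well, given 250 μM H2O2 for 2 h, then cultured 48 h (peptide arms at 20 μg/mL). Cells were fixed in 4% formaldehyde for 10 min and blocked with 10% donkey serum for 40 min. Anti-L1 mouse monoclonal (1:200) was applied overnight at 4°C, then Alexa 488 secondary (1:500) for 1 h, with DAPI mounting. Confocal L1 intensity was measured.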

[2] = system: mouse cerebellar granule neurons; assay: Neurite outgrowth assay, H2O2-stressed cerebellar granule neurons; type: cell-based; settings: 250 μM H2O2, 2 h, in comparison with the vehicle control group
Outline: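 Primary cerebellar granule neurons from C57BL/6 mice were seeded at 2 × 10^4 cells on poly-D-lysine in Neurobasal A without B-27. They received 250 μM H2O2 for 2 h, then 24 h culture (peptide arms at 20 μg/mL). Cells were fixed in 4% formaldehyde and stained with crystal violet. Neurites at least one soma diameter long and free of cell contact were measured at 40×, about 50 cells per group. Three repeats.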

[3] = system: SK-N-SH human neuroblastoma cells; assay: Cell viability assay; type: cell-based; settings: 250 μM H2O2, 2 h, in comparison with the vehicle control group
Outline: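 SK-N-SH neuroblastoma cells were seeded at 1 × 10^4 per well and exposed to 250 μM H2O2 for 2 h. They were then cultured a further 48 h; peptide arms received 20 μg/mL. CCK-8 reagent was added for 2 h at 37°C, and absorbance was read at 490 nm. Five repeats; mean ± SEM; one-way ANOVA with Bonferroni post-hoc test.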

[4] = system: SK-N-SH human neuroblastoma cells; settings: previous study; ref Zhang et al., 2017; cited from earlier work
Sambucus nigra lectin = assay: Competition ELISA; settings: by phage binding and competition ELISA

Molecule: OO [H2O2]
- L1 expression after H2O2 alone [1]: reduced L1 expression
- neurite length after H2O2 alone [2]: reduced the lengths of neurites
- survival of SK-N-SH cells after H2O2 alone [3]: reduced survival
- cell viability of SK-N-SH cells in response to H2O2 [4]: decreased in a dose- and time-dependent manner

Molecule: H-PRHGKKPTNKRK-OH [mimetic peptide]
- affinity to Sambucus nigra lectin (Sambucus nigra lectin): high affinity
